Series [1] has as its system MDA-MB-231. Put plainly: Antiproliferative activity against human MDA-MB-231 cells assessed as reduction in cell viability measured after 5 days by beckman coulter counting method. To be noted: MDA-MB-231, 120 h. It is filed as functional, cell-based.
The test system of a further series is A549. Put plainly: Antiproliferative activity against human A549 cells assessed as reduction in cell viability measured after 5 days by beckman coulter counting method. It is filed as functional, cell-based. The following applies: A549, 120 h. In short, it runs like this:
(§1)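 Cells kept in DMEM with 10% FBS, 4 mM glutamine, 1 mM sodium pyruvate, penicillin/streptomycin and amphotericin, at 37 °C in 5% CO2. Seeded at 20,000 per well, then exposed to 5 concentrations for 5 days, with DMSO as vehicle. Viable cells counted on a cell viability analyzer. Viability expressed as treated/vehicle count, and IC50 taken from dose-response curves.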

Another series concerns HeLa. Put plainly: Antiproliferative activity against human HeLa cells assessed as reduction in cell viability measured after 5 days by beckman coulter counting method. It counts as functional, cell-based. To be noted: 120 h.
Series [2] has as its system MDA-MB-231. In words: Cell cycle arrest in human MDA-MB-231 cells assessed as accumulation at S phase at 1 uM measured after 24 hrs by propidium iodide staining based flow cytometry (reference value: 19.84%). It is filed as functional. A general note: A flow cytometer gives signals particle by particle.
The test system of series [3] is MDA-MB-231. Put plainly: Induction of apoptosis in human MDA-MB-231 cells assessed as viable cells at 1 uM measured after 24 hrs by annexin V-FITC/propidium iodide staining based flow cytometry (reference value: 90.9%). It counts as functional. The following applies: read-out: Activity.
For series [4], the system named is MDA-MB-231. Put plainly: Cell cycle arrest in human MDA-MB-231 cells assessed as accumulation at G2 phase at 1 uM measured after 24 hrs by propidium iodide staining based flow cytometry (reference value: 5.77%). It is filed as functional. The method in brief:
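MDA-MB-231 cells were seeded at 5 × 10^5 cells/mL and treated for 24 h. They were then trypsinized and washed twice in cold PBS. Cells were resuspended in PBS, stained with PI for 15 min at room temperature in the dark, and analyzed by flow cytometry.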

The test system of series [5] is MDA-MB-231. Put plainly: Cell cycle arrest in human MDA-MB-231 cells assessed as accumulation at G1 phase at 1 uM measured after 24 hrs by propidium iodide staining based flow cytometry (reference value: 74.39%). It counts as functional.
Series [6] relates to MDA-MB-231. Put plainly: Induction of apoptosis in human MDA-MB-231 cells assessed as necrotic cells at 1 uM measured after 24 hrs by annexin V-FITC/propidium iodide staining based flow cytometry (reference value: 4.74%). It counts as functional.
Series [7] concerns MDA-MB-231. Put plainly: Induction of apoptosis in human MDA-MB-231 cells assessed as early apoptotic cells at 1 uM measured after 24 hrs by annexin V-FITC/propidium iodide staining based flow cytometry (reference value: 1.49%). It is filed as functional.
Series [8] has as its system MDA-MB-231. Put plainly: Induction of apoptosis in human MDA-MB-231 cells assessed as late apoptotic cells at 1 uM measured after 24 hrs by annexin V-FITC/propidium iodide staining based flow cytometry (reference value: 2.84%). It counts as functional.
A further series has as its system MCF7. Put plainly: Antiproliferative activity against human MCF7 cells assessed as reduction in cell viability measured after 5 days by beckman coulter counting method. It is filed as functional, cell-based. The following applies: MCF7, 120 h. The method in brief: as §1
For series [9], the system named is 4T1. Put plainly: Antitumor activity against mouse 4T1 cells implanted in mouse assessed as reduction in tumor weight at 1 mg/kg, ip administered daily for 12 days. The following applies: time 12.0 day. It counts as functional, organism-based. The method in brief:
(§2)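 Mice bearing orthotopic 4T1 tumors were randomized into 4 groups (n = 6) once tumors reached about 100 mm2. Groups received vehicle, test compound at 1 or 2 mg/kg, or doxorubicin at 1 mg/kg, given i.p. every day. Body weight and tumor volume were recorded daily. Tumors were excised and weighed at the end, and inhibition was calculated against the saline control.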

Series [10] can be described thus: Toxicity in mouse implanted with mouse 4T1 cells assessed as change in body weight at 1 mg/kg, ip administered daily for 12 days measured daily during compound dosing. It counts as organism-based. The following applies: in vivo, 288 h, time 12 day. The method in brief:
as §2

The test system of series [11] is 4T1. Put plainly: Antitumor activity against mouse 4T1 cells implanted in mouse assessed as tumor growth inhibition at 1 mg/kg, ip administered daily for 12 days relative to control. It counts as functional. To be noted: 4T1, ip, 288 h, time 12 day, read-out: TGI. In short, it runs like this:
as §2

pIC50: −log10 of the molar value. Active and inactive are the calls of the source. The rule behind the calls is not given here.

One may read the pIC50 as −log10 of the IC50, conventionally taken in molar units. For `Cc1ccccc1-n1nc(-c2cccc3ccccc23)nc1N1C(=O)COC12C=CC(=O)C=C2`, the pIC50 in the series on MDA-MB-231 [1] is 6.92; in the series with A549 it was 6.89; in the series with HeLa, 7.00.
For `O=C1C=CC2(C=C1)OCC(=O)N2c1nc(-c2ccc3ccccc3c2)nn1-c1ccc(Cl)cc1`, in that order: 7.15, 6.40 and 6.14.
For `Cc1ccc(-n2nc(-c3ccc4ccccc4c3)nc2N2C(=O)C(C)OC23C=CC(=O)C=C3)cc1` (stereo not given), in that order: 7.00, 5.92 and 6.28.
For `O=C1C=CC2(C=C1)OCC(=O)N2c1nc(-c2ccc3ccccc3c2)nn1-c1ccc2ccccc2c1`, in that order: 7.30, 6.60 and 6.68.
As to `COc1ccc(/C=C\c2cc(OC)c(OC)c(OC)c2)cc1O` [COMBRETASTATIN A4], the Activity with MDA-MB-231 [2] came to 27.34%; with MDA-MB-231 [4], 18.16%; in the series with MDA-MB-231 [5], 54.49%; with MDA-MB-231 [6], 12.8%; in the series on MDA-MB-231 [7] it was 8.57%; in the series with MDA-MB-231 [8] it was 20%. Besides, the viability at 1 µM with MDA-MB-231 [3] was found to be 58.6%.
`O=C1C=CC2(C=C1)OCC(=O)N2c1nc(-c2ccc3c(c2)OCCO3)nn1-c1ccccc1`: the pIC50 was 7.00 with MDA-MB-231 [1], 6.77 in the series with A549 and 7.15 in the series with HeLa.
For `CC1OC2(C=CC(=O)C=C2)N(c2nc(-c3ccc4ccccc4c3)nn2-c2ccc3ccccc3c2)C1=O` (stereo not given), the results for the pIC50 in the series on MDA-MB-231 [1] and with HeLa were 7.22 and 6.52, respectively.
For the compound `O=C1C=CC2(C=C1)OCC(=O)N2c1nc(-c2cccc(Cl)c2)nn1-c1ccccc1`, the pIC50 was 9.10 in the series on MDA-MB-231 [1], 8.39 with MCF7, 7.60 with A549 and 7.34 with HeLa.
Turning to `CC1CN(c2nc(-c3ccc4ccccc4c3)nn2-c2ccccc2)C2(C=CC(=O)C=C2)O1` (stereo not given), the pIC50 with MDA-MB-231 [1] is 6.89; with A549 it was 6.49; with HeLa, 6.59.
`Cn1c(CCCC(=O)O)nc2cc(N(CCCl)CCCl)ccc21` [BENDAMUSTINE]: the pIC50 in the series with MDA-MB-231 [1] is 4.88; with HeLa, < 4.70.
For the compound `O=C1C=CC2(C=C1)OCC(=O)N2c1nc(-c2ccc3c(c2)Cc2ccccc2-3)nn1-c1ccccc1`, the pIC50 in the series with MDA-MB-231 [1] is 7.15; in the series on A549, 6.82; with HeLa, 6.96.
For `COc1ccc(-n2nc(-c3ccc4ccccc4c3)nc2N2C(=O)C(C)OC23C=CC(=O)C=C3)cc1` (stereo not given), in that order: 7.30, 6.07 and 6.85.
For `O=C1C=CC2(C=C1)OCC(=O)N2c1nc(-c2ccc3ccccc3c2)nn1-c1ccccc1`, in that order: 7.15, 6.85 and 6.92.
For the compound `COc1cccc2c1C(=O)c1c(O)c3c(c(O)c1C2=O)C[C@@](O)(C(=O)CO)C[C@@H]3O[C@H]1C[C@H](N)[C@H](O)[C@H](C)O1` [DOXORUBICIN], in the series on 4T1 [9], the outcome was Active. Besides, the Activity result in series [10] is “Non-Toxic”. In addition, in the series with 4T1 [11], the inhibition in vivo at 1 mg/kg was determined as 45.1%.
In the case of `O=C1C=CC2(C=C1)OCC(=O)N2c1nc(-c2ccc3ccccc3c2Br)nn1-c1ccccc1`, the pIC50 with MDA-MB-231 [1] was 7.30; in the series with A549, 7.00; in the series on HeLa, 6.54.
On to `Cc1ccc(-n2nc(-c3cccc4ccccc34)nc2N2C(=O)COC23C=CC(=O)C=C3)cc1`, for which the pIC50 in the series on MDA-MB-231 [1] was 7.40; with HeLa, 6.85.
For the compound `COc1ccc(-n2nc(-c3ccc4ccccc4c3)nc2N2C(=O)COC23C=CC(=O)C=C3)cc1`, the values for the pIC50 in the series with MDA-MB-231 [1], in the series with A549 and in the series on HeLa were 7.22, 6.59 and 6.70, respectively.
Turning to `Cc1ccc(-n2nc(-c3ccc4ccccc4c3)nc2N2C(=O)COC23C=CC(=O)C=C3)cc1`, the pIC50 in the series with MDA-MB-231 [1] was 7.52; in the series with A549, 6.96; in the series on HeLa it was 6.82.
For `Cc1ccc(-n2nc(-c3cccc4ccccc34)nc2N2CCOC23C=CC(=O)C=C3)cc1`, in that order: 6.59, 5.82 and 6.24.
Consider `O=C1C=CC2(C=C1)OCC(=O)N2c1nc(-c2ccc(F)c3ccccc23)nn1-c1ccccc1`, for which the pIC50 is 7.10 in the series with MDA-MB-231 [1], 6.49 with A549 and 6.70 in the series with HeLa.
For `O=C1C=CC2(C=C1)OCC(=O)N2c1nc(-c2ccc3c(c2)Cc2ccccc2-3)nn1-c1ccc(C(F)(F)F)cc1`, in that order: 7.10, 6.74 and 6.89.
For `O=C1C=CC2(C=C1)OCC(=O)N2c1nc(-c2ccc3ncccc3c2)nn1-c1ccccc1`, in that order: 7.30, 6.77 and 6.96.
For `O=C1C=CC2(C=C1)OCC(=O)N2c1nc(-c2ccc3ccccc3c2)nn1-c1ccc(C(F)(F)F)cc1`, in that order: 7.15, 6.34 and 6.41.
With `CC1OC2(C=CC(=O)C=C2)N(c2nc(-c3cccc4ccccc34)nn2-c2ccccc2)C1=O` (stereo not given), the pIC50 was 7.00 in the series with MDA-MB-231 [1], 6.74 with A549 and 6.96 with HeLa.
For `O=C1C=CC2(C=C1)OCCN2c1nc(-c2cccc3ccccc23)nn1-c1ccccc1`, in that order: 6.96, 6.37 and 6.82.
For `Cc1ccc(-n2nc(-c3ccc4ccccc4c3)nc2N2CCOC23C=CC(=O)C=C3)cc1`, in that order: 6.80, 5.70 and 6.28.
For `CC1OC2(C=CC(=O)C=C2)N(c2nc(-c3ccc4ccccc4c3)nn2-c2ccccc2)C1=O` (stereo not given), in that order: 7.15, 6.51 and 6.92.
Turning to `O=C1C=CC2(C=C1)OCCN2c1nc(-c2ccc3ccccc3c2)nn1-c1ccccc1`, the pIC50 in the series on MDA-MB-231 [1] was 6.64; with HeLa, 6.43.

The record behind these values is ChEMBL document CHEMBL4732107, “Synthesis and anticancer activity evaluation of naphthalene-substituted triazole spirodienones” (Eur J Med Chem, 2021).
